{"data": "Measurements gathered from unrelated publications", "note": "Protocols differ between the studies behind these lines."}
{"SMILES": "C#Cc1ccc2c(c1)C(c1ccccn1)=NCc1c(-c3cnco3)ncn1-2.Cl", "matrix": "water", "time": "24 h", "temperature": "25 °C", "solubility": "5560 µg/mL"}
{"SMILES": "CC[C@H](C)[C@H](NC(=O)[C@H](Cc1ccccc1)NC(=O)[C@H](Cc1ccc(O)cc1)NC(=O)[C@@H]1CCCN1C(=O)[C@@H](N)Cc1ccc(O)cc1)C(=O)N1CCC[C@H]1C(=O)N[C@@H](C)C(=O)NCC(=O)N[C@H](CCCCN)C(=O)NCC(=O)N[C@@H](CCC(=O)O)C(=O)N[C@H](C(=O)N[C@@H](CC(N)=O)C(=O)N[C@@H](CC(C)C)[C@@H](O)CC(=O)N[C@H](C(=O)N[C@@H](C)C(=O)N[C@@H](CCC(=O)O)C(=O)N1CCC[C@@H]1C(=O)N[C@@H](CCCCNC(=O)CCC(=O)O[C@H]1CC[C@@]2(C)C(=CC[C@H]3[C@@H]4CC[C@H]([C@H](C)CCCC(C)C)[C@@]4(C)CC[C@@H]32)C1)C(N)=O)C(C)C)C(C)C", "matrix": "aqueous buffer", "pH": "pH 6.5", "solubility": "> 2450 µg/mL"}
{"SMILES": "CC[C@H](C)[C@H](NC(=O)[C@H](CO)NC(=O)[C@H](CCCNC(=N)N)NC(C)=O)C(=O)N[C@H]1CSSC[C@@H](C(=O)N[C@H](C(N)=O)[C@@H](C)O)NC(=O)[C@H](CCCNC(=N)N)NC(=O)[C@H](Cc2cnc[nH]2)NC(=O)[C@H](C)NC(=O)CNC(=O)[C@H](Cc2c[nH]c3ccccc23)NC(=O)[C@H](CC(=O)O)NC(=O)[C@H](CCC(N)=O)NC(=O)[C@H](Cc2ccc(O)cc2)NC(=O)[C@H](C(C)C)NC1=O", "matrix": "PBS", "pH": "pH 7.4", "solubility": "2840 µg/mL"}
{"SMILES": "COc1ccc(NC(=O)N2CCCCN3[C@H](CN(C)C)[C@H](c4ccc(C#Cc5ccccc5)cc4)[C@@H]3C2)cc1", "matrix": "aqueous buffer", "pH": "pH 7", "solubility": "33 µM"}
{"SMILES": "CC[C@H](C)[C@H](NC(C)=O)C(=O)N[C@H]1CSSC[C@@H](C(=O)N[C@H](C(N)=O)[C@@H](C)O)NC(=O)[C@H](CCCNC(=N)N)NC(=O)[C@H](Cc2c[nH]cn2)NC(=O)[C@](C)(CC)NC(=O)CNC(=O)[C@H](Cc2c[nH]c3ccccc23)NC(=O)[C@H](CC(=O)O)NC(=O)[C@H](CCC(N)=O)NC(=O)[C@H](Cc2c[nH]c3ccccc23)NC(=O)[C@H](C(C)C)NC1=O", "matrix": "PBS", "pH": "pH 7.4", "solubility": "3470 µg/mL"}
{"SMILES": "CCCSc1ccc2nc(NC(=O)OC)[nH]c2c1", "matrix": "water", "time": "24 h", "solubility": "< 1 µg/mL"}
{"SMILES": "COc1cc(C)c2[nH]cc(/C=N/NC(=N)NCCc3cccnc3)c2c1", "matrix": "PBS", "time": "2 h", "pH": "pH 7.4", "solubility": "30.1 µM"}
{"SMILES": "O=C1C=C(N(Cc2ccc(Cl)nc2)CC(F)F)CO1", "matrix": "water", "pH": "pH 7", "solubility": "3000 µg/mL"}
{"SMILES": "COc1ccc2c(c1)NC(=O)CN2c1nc(C)nc2c1CCC2", "matrix": "aqueous buffer", "pH": "pH 7.4", "solubility": "26.4 µg/mL"}
{"SMILES": "O=C(Nc1ccc(-c2ccc(C(=O)Nc3cccc4cccc(S(=O)(=O)O)c34)cc2)cc1)c1ccc([N+](=O)[O-])cc1", "matrix": "water", "solubility": "4.7 µg/mL"}
{"SMILES": "C=CC[C@@]1(C)NC(=O)CNC(=O)[C@H](Cc2c[nH]c3ccccc23)NC(=O)[C@H](CC(=O)O)NC(=O)[C@H](CCC(N)=O)NC(=O)[C@H](Cc2c[nH]c3ccccc23)NC(=O)[C@H](C(C)C)NC(=O)[C@@H](NC(=O)[C@@H](NC(C)=O)[C@@H](C)CC)CSSC[C@@H](C(=O)N[C@H](C(N)=O)[C@@H](C)O)NC(=O)[C@H](CCCNC(=N)N)NC(=O)[C@H](Cc2c[nH]cn2)NC1=O", "matrix": "PBS", "pH": "pH 7.4", "solubility": "3350 µg/mL"}
{"SMILES": "CNC(=O)O[C@@H](C)/C=C\\C(=O)N[C@H]1CC[C@@H](C/C=C(C)/C=C/[C@@H]2C[C@]3(CO3)CC(C)(C)O2)CC1", "technique": "HPLC", "matrix": "PBS", "solubility": "45 µM"}
{"SMILES": "CC(=O)N[C@@H](CC(N)=O)C(=O)N[C@@H](CCCNC(=N)N)C(=O)N[C@@H](CC(C)C)C(=O)N[C@H]1CSSC[C@@H](C(=O)N[C@H](C(N)=O)[C@@H](C)O)NC(=O)[C@H](CCCNC(=N)N)NC(=O)[C@H](Cc2c[nH]cn2)NC(=O)[C@H](Cc2cccc3ccccc23)NC(=O)CNC(=O)[C@H](Cc2c[nH]c3ccccc23)NC(=O)[C@H](CC(=O)O)NC(=O)[C@H](CCC(N)=O)NC(=O)[C@H](Cc2cccc3ccccc23)NC(=O)[C@H](C(C)C)NC1=O", "matrix": "PBS", "pH": "pH 7.4", "solubility": "300 µg/mL"}
{"SMILES": "Clc1ccc(CSc2nnc(-c3ccccn3)n2Cc2ccco2)cc1Cl", "matrix": "aqueous buffer", "pH": "pH 5", "solubility": "< 0.1 µg/mL"}
